Measured values taken from ChEMBL document CHEMBL1275595, “Antimicrobial activity of a halocidin-derived peptide resistant to attacks by proteases” (2010).
In brackets after ≈: the same amount, converted by molar mass. Activity calls are given as the source filed them. No cut-off for these calls is given here. Numbered stars: 1 amine (or outer) side, 2 acyl side, 3 side chain; on linkers, the order of the positions; unused ones are H or OH. Bridge positions count the residues as written; N and C are the ends. Square brackets hold non-standard residues; d marks the D form. Peptide text beside a SMILES is read from it. I, II: the chains in the order shown. Gly(αS-SH) = O=C([C@@H](N[*:1])S[*:3])[*:2]

Experiments:
Staphylococcus aureus [1] = assay: Antimicrobial activity against methicillin-resistant Staphylococcus aureus CCARM 3696 by radial diffusion assay incubated with chymotrypsin; type: functional, organism-based
Staphylococcus aureus [2] = assay: Antimicrobial activity against methicillin-resistant Staphylococcus aureus CCARM 3696 by radial diffusion assay incubated with trypsin; type: functional, organism-based
Escherichia coli = assay: Antimicrobial activity against Escherichia coli KCTC 1039 after 18 hrs by broth dilution method; type: functional; conditions: KCTC 1039, 18 h
How it was run: (§1)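 Broth microdilution following CLSI recommendations. Bacteria were grown overnight to stationary phase in Mueller-Hinton broth, then diluted in fresh MHB to 2 × 10^5 CFU/ml. Peptide or antibiotic stocks of 640 μg/ml in 0.01% acetic acid were serially 2-fold diluted to 10 μg/ml, and each was added to the bacterial suspension at 11 μl per 100 μl. Plates were incubated 18 h at 37°C. MIC was taken as the lowest concentration giving no visible turbidity, in triplicate.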

Pseudomonas aeruginosa = assay: Antimicrobial activity against multidrug-resistant Pseudomonas aeruginosa CCARM 2161 after 18 hrs by broth dilution method; type: functional; conditions: CCARM 2161, 18 h
How it was run: (§2)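 Broth dilution per CLSI. Bacteria were grown overnight to stationary phase in Mueller-Hinton broth and diluted in fresh MHB to 2 × 10^5 CFU/ml. Stocks at 640 μg/ml in 0.01% acetic acid were 2-fold serially diluted to 10 μg/ml, and 11 μl was added to 100 μl of bacteria. After 18 h at 37°C, MIC was the lowest concentration with no visible turbidity. Run in triplicate.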

Salmonella enterica = assay: Antimicrobial activity against Salmonella enterica KCTC 2930 after 18 hrs by broth dilution method; type: functional; conditions: KCTC 2930, 18 h; how it was run: as §1
Enterococcus faecium = assay: Antimicrobial activity against vancomycin-resistant Enterococcus faecium CCARM 5028 after 18 hrs by broth dilution method; type: functional; conditions: CCARM 5028, 18 h; how it was run: as §2
Klebsiella oxytoca = assay: Antimicrobial activity against Klebsiella oxytoca KCTC 1686 after 18 hrs by broth dilution method; type: functional; conditions: KCTC 1686, 18 h; how it was run: as §1
Micrococcus luteus = assay: Antimicrobial activity against Micrococcus luteus KCTC 9341 after 18 hrs by broth dilution method; type: functional; conditions: KCTC 9341, 18 h; how it was run: as §1
Citrobacter freundii = assay: Antimicrobial activity against Citrobacter freundii KCTC 2359 after 18 hrs by broth dilution method; type: functional; conditions: KCTC 2359, 18 h; how it was run: as §1
Listeria monocytogenes = assay: Antimicrobial activity against Listeria monocytogenes KCTC 19111 after 18 hrs by broth dilution method; type: functional; conditions: KCTC 19111, 18 h; how it was run: as §1
Staphylococcus aureus [3] = assay: Antimicrobial activity against methicillin-resistant Staphylococcus aureus CCARM 3696 after 18 hrs by broth dilution method; type: functional; conditions: CCARM 3696, 18 h; how it was run: as §2
Bacillus subtilis = assay: Antimicrobial activity against Bacillus subtilis KCTC 2213 after 18 hrs by broth dilution method; type: functional; conditions: KCTC 2213, 18 h; how it was run: as §1

| SMILES | Activity (Staphylococcus aureus [1]) | Activity (Staphylococcus aureus [2]) | MIC (Escherichia coli) [µg/mL] | MIC (Pseudomonas aeruginosa) [µg/mL] | MIC (Salmonella enterica) [µg/mL] | MIC (Enterococcus faecium) [µg/mL] | MIC (Klebsiella oxytoca) [µg/mL] | MIC (Micrococcus luteus) [µg/mL] | MIC (Citrobacter freundii) [µg/mL] | MIC (Listeria monocytogenes) [µg/mL] | MIC (Staphylococcus aureus [3]) [µg/mL] | MIC (Bacillus subtilis) [µg/mL] |
| --- | --- | --- | --- | --- | --- | --- | --- | --- | --- | --- | --- | --- |
| CC(C)C[C@H](NC(=O)[C@H](CC(C)C)NC(=O)[C@H](C)NC(=O)[C@H](CC(N)=O)NC(=O)[C@H](CC(C)C)NC(=O)[C@H](Cc1c[nH]c2ccccc12)NC(=O)[C@@H](N)CCCCN)C(=O)O (H-KWLNALL-OH) | inactive | – | – | – | – | – | – | – | – | – | – | – |
| CC(C)C[C@H](NC(=O)CNC(=O)[C@H](Cc1cnc[nH]1)NC(=O)[C@H](Cc1cnc[nH]1)NC(=O)[C@H](CC(C)C)NC(=O)[C@H](CC(C)C)NC(=O)[C@H](C)NC(=O)[C@H](CC(N)=O)NC(=O)[C@H](CC(C)C)NC(=O)[C@H](Cc1c[nH]c2ccccc12)NC(=O)[C@@H](N)CCCCN)C(=O)N[C@@H](CC(N)=O)C(=O)N[C@@H](CSS[C@H](NC(=O)[C@H](CC(N)=O)NC(=O)[C@H](CC(C)C)NC(=O)CNC(=O)[C@H](Cc1cnc[nH]1)NC(=O)[C@H](Cc1cnc[nH]1)NC(=O)[C@H](CC(C)C)NC(=O)[C@H](CC(C)C)NC(=O)[C@H](C)NC(=O)[C@H](CC(N)=O)NC(=O)[C@H](CC(C)C)NC(=O)[C@@H](N)Cc1c[nH]c2ccccc12)C(=O)N[C@@H](C)C(=O)N[C@@H](CCCCN)C(=O)O)C(=O)N[C@@H](C)C(=O)N[C@@H](CCCCN)C(=O)O (I: H-KWLNALLHHGLNCAK-OH / II: H-WLNALLHHGLN[Gly(αS-SH)]AK-OH; disulfide I:13-II:12) | – | Active | – | – | – | – | – | – | – | – | – | – |
| CC(C)C[C@H](NC(=O)CNC(=O)[C@H](Cc1cnc[nH]1)NC(=O)[C@H](Cc1cnc[nH]1)NC(=O)[C@H](CC(C)C)NC(=O)[C@H](CC(C)C)NC(=O)[C@H](C)NC(=O)[C@H](CC(N)=O)NC(=O)[C@H](CC(C)C)NC(=O)[C@H](Cc1c[nH]c2ccccc12)NC(=O)[C@@H](N)CCCCN)C(=O)N[C@@H](CC(N)=O)C(=O)N[C@@H](CSSC[C@H](NC(=O)[C@H](CC(N)=O)NC(=O)[C@H](CC(C)C)NC(=O)CNC(=O)[C@H](Cc1cnc[nH]1)NC(=O)[C@@H](N)Cc1cnc[nH]1)C(=O)N[C@@H](C)C(=O)N[C@@H](CCCCN)C(=O)NCC(=O)N[C@H](C(=O)N[C@@H](CC(C)C)C(=O)N[C@@H](C)C(N)=O)C(C)C)C(=O)N[C@@H](C)C(=O)N[C@@H](CCCCN)C(=O)NCC(=O)N[C@H](C(=O)N[C@@H](CC(C)C)C(=O)N[C@@H](C)C(N)=O)C(C)C (I: H-KWLNALLHHGLNCAKGVLA-NH2 / II: H-HHGLNCAKGVLA-NH2; disulfide I:13-II:6) | Active | – | – | – | – | – | – | – | – | – | – | – |
| CO/N=C(\C(=O)N[C@@H]1C(=O)N2C(C(=O)O)=C(CSc3nc(=O)c(O)nn3C)CS[C@H]12)c1csc(N)n1 [CEFTRIAXONE] | – | – | < 1 | > 64 | 4 (≈ 7.21 µM) | > 64 | < 1 | 16 (≈ 28.9 µM) | 2 (≈ 3.61 µM) | < 1 | > 64 | < 1 |
| C[C@H]1[C@H](NC(=O)/C(=N\OC(C)(C)C(=O)O)c2csc(N)n2)C(=O)N1S(=O)(=O)O [AZTREONAM] | – | – | < 1 | 8 (≈ 18.4 µM) | > 64 | > 64 | < 1 | > 64 | 4 (≈ 9.19 µM) | < 1 | > 64 | > 64 |
| CC(C)C[C@H](NC(=O)CNC(=O)[C@H](Cc1cnc[nH]1)NC(=O)[C@H](Cc1cnc[nH]1)NC(=O)[C@H](CC(C)C)NC(=O)[C@H](CC(C)C)NC(=O)[C@H](C)N)C(=O)N[C@@H](CC(N)=O)C(=O)N[C@@H](CSSC[C@H](NC(=O)[C@H](CC(N)=O)NC(=O)[C@H](CC(C)C)NC(=O)CNC(=O)[C@H](Cc1cnc[nH]1)NC(=O)[C@H](Cc1cnc[nH]1)NC(=O)[C@H](CC(C)C)NC(=O)[C@H](CC(C)C)NC(=O)[C@H](C)NC(=O)[C@H](CC(N)=O)NC(=O)[C@H](CC(C)C)NC(=O)[C@H](Cc1c[nH]c2ccccc12)NC(=O)[C@@H](N)CCCCN)C(=O)N[C@@H](C)C(=O)N[C@@H](CCCCN)C(=O)NCC(=O)N[C@H](C(=O)N[C@@H](CC(C)C)C(=O)N[C@@H](C)C(N)=O)C(C)C)C(=O)N[C@@H](C)C(=O)N[C@@H](CCCCN)C(=O)NCC(=O)N[C@H](C(=O)N[C@@H](CC(C)C)C(=O)N[C@@H](C)C(N)=O)C(C)C (I: H-KWLNALLHHGLNCAKGVLA-NH2 / II: H-ALLHHGLNCAKGVLA-NH2; disulfide I:13-II:9) | – | – | 4 (≈ 1.12 µM) | 8 (≈ 2.24 µM) | 4 (≈ 1.12 µM) | 4 (≈ 1.12 µM) | 4 (≈ 1.12 µM) | 8 (≈ 2.24 µM) | 8 (≈ 2.24 µM) | 4 (≈ 1.12 µM) | 8 (≈ 2.24 µM) | 4 (≈ 1.12 µM) |
